ChEMBL document CHEMBL2176910, “Identification of small molecule inhibitors of amyloid β-induced neuronal apoptosis acting through the imidazoline I(2) receptor” (J Med Chem, 2012)
Active and inactive are the calls of the source. The rule behind the calls is not given here.

What was measured:
[1] = target: Mu-type opioid receptor (Homo sapiens) (UniProt P35372); test: Inhibition of radioligand binding to MOP receptor at 10 uM
Method in brief: (§1)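 Part of an in vitro radioligand binding panel. Each target was tested against a potent standard radioligand for that site. The read-out was percent inhibition of specific binding, reported as an average value.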

[2] = target: T1, 5-hydroxytryptamine receptor 3A (Homo sapiens) (UniProt P46098); test: Inhibition of radioligand binding to 5HT3 at 10 uM; method in brief: as §1
T1 sequence (whole entry): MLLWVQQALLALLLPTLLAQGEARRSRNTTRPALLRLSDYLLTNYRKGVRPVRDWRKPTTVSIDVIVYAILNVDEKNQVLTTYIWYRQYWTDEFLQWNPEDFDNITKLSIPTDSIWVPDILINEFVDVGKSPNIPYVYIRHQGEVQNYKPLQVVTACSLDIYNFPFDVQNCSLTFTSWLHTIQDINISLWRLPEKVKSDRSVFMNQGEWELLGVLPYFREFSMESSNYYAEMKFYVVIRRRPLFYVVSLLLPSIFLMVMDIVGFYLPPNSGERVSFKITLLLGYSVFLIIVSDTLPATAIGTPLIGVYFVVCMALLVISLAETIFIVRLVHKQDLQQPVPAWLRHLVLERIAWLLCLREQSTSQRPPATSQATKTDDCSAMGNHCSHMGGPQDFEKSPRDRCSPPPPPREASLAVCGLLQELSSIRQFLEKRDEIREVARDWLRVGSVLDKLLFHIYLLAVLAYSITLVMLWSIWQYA

[3] = target: T2, 5-hydroxytryptamine receptor 2C (Homo sapiens) (UniProt P28335); test: Inhibition of radioligand binding to 5HT2C at 10 uM; method in brief: as §1
T2 sequence (whole entry): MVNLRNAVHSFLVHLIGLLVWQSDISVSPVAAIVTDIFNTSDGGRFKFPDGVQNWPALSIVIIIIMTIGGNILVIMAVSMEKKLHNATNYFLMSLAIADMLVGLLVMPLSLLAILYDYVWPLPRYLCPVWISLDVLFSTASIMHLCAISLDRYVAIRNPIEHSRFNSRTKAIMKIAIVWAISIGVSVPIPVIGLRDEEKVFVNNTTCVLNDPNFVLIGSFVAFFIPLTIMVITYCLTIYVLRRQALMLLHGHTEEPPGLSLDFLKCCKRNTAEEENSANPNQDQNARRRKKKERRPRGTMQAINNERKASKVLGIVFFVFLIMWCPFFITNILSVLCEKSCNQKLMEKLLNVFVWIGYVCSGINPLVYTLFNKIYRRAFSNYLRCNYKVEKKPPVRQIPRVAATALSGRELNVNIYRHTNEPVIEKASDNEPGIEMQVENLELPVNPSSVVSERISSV

[4] = Inhibition of radioligand binding to alpha2 adrenergic receptor at 10 uM; method in brief: as §1
Nischarin = Nischarin (Homo sapiens, UniProt Q9Y2I1); test: Inhibition of radioligand binding to imidazole receptor 1 at 10 uM
[5] = target: Kappa-type opioid receptor (Homo sapiens) (UniProt P41145); test: Inhibition of radioligand binding to KOP receptor at 10 uM; method in brief: as §1
Hippocampal neuron [6] = test: Neuroprotective activity against Abeta-induced neuronal apoptosis in mouse hippocampal neurons assessed as reduction in DNA fragmentation at 30 uM pre-incubated for 4 hrs before Abeta challenge for 72 hrs by immunofluorescence microscopy; format: functional, tissue-based; settings: Hippocampus
Method in brief: (§2)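 Primary mouse hippocampal neurons were exposed to Aβ (20 μM, 72 h) alone or with compound. Double immunofluorescence microscopy was then run for DNA fragmentation (TUNEL, green) and total neuronal nuclei (NeuN, red), with merged images. DNase-treated cells served as positive control.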

[7] = target: D(2) dopamine receptor (Homo sapiens) (UniProt P14416); test: Inhibition of radioligand binding to D2L receptor at 10 uM; method in brief: as §1
[8] = target: Muscarinic acetylcholine receptor M3 (Homo sapiens) (UniProt P20309); test: Inhibition of radioligand binding to muscarinic M3 receptor at 10 uM; method in brief: as §1
[9] = target: T3, 5-hydroxytryptamine receptor 1A (Homo sapiens) (UniProt P08908); test: Inhibition of radioligand binding to 5HT1A at 10 uM; method in brief: as §1
T3 sequence (whole entry): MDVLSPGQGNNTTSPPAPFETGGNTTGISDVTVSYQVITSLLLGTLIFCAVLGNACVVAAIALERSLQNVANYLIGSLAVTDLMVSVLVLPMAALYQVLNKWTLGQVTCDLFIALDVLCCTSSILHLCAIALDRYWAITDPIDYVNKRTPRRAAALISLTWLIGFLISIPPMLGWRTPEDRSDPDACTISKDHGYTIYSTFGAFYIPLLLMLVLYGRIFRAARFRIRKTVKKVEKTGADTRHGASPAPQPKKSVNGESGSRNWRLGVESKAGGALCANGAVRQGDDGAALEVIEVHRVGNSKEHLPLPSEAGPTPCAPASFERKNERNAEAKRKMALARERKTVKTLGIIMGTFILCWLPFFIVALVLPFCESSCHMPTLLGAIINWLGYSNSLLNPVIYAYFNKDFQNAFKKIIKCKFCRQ

[10] = target: Acetylcholinesterase (Homo sapiens) (UniProt P22303); test: Inhibition of AChE at 10 uM; method in brief: as §1
Hippocampal neuron [11] = test: Neuroprotective activity against Abeta-induced neuronal apoptosis in mouse hippocampal neurons assessed as reduction in total neuronal nuclei level at 30 uM pre-incubated for 4 hrs before Abeta challenge for 72 hrs by immunofluorescence microscopy; format: functional, tissue-based; settings: Hippocampus; method in brief: as §2
[12] = Inhibition of radioligand binding to N-methyl D-aspartate receptor phencyclidine binding site at 10 uM
Method in brief: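 Radioligand binding panel. Values are average percentages of inhibition of specific binding, measured against potent standard ligands for each target.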

[13] = target: Delta-type opioid receptor (Homo sapiens) (UniProt P41143); test: Inhibition of radioligand binding to DOP receptor at 10 uM; method in brief: as §1
[14] = target: 5-hydroxytryptamine receptor 2A (Homo sapiens) (UniProt P28223); test: Inhibition of radioligand binding to 5HT2A at 10 uM; method in brief: as §1
[15] = Displacement of [3H]idazoxan from rat cerebral cortex imidazole receptor 2 in presence of 1 uM yohimbine; format: tissue-based
Mus musculus = species on record: Mus musculus; test: Inhibition of imidazole receptor 2 in mouse hippocampal neurons assessed as reduction in tPA-induced Erk1/2 activation at 30 uM pre-incubated for 4 hrs before tPA stimulation by ELISA; settings: Hippocampus
Method in brief: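 Primary mouse hippocampal neurons were stimulated with tPA (20 μg/mL, 1 h) with or without compound at 30 μM. Phospho-Erk1/2 was measured by ELISA with a phospho-specific antibody and normalized to total Erk1/2. Untreated cultures set the lower limit and tPA alone the upper limit.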

D(2) dopamine receptor (Homo sapiens), sequence (P14416 whole entry): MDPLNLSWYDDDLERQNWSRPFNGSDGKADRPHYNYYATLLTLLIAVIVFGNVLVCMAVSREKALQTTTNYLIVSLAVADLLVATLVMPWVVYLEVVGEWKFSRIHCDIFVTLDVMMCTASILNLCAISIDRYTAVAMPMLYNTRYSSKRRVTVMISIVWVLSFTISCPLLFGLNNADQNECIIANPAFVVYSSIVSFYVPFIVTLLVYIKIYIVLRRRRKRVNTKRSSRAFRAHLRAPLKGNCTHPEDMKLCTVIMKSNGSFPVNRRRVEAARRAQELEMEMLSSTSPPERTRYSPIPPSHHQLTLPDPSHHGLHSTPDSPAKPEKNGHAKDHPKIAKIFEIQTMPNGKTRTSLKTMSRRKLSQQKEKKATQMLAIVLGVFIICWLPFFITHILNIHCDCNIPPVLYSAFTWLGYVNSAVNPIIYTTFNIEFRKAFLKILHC
Mu-type opioid receptor (Homo sapiens), sequence (P35372 whole entry): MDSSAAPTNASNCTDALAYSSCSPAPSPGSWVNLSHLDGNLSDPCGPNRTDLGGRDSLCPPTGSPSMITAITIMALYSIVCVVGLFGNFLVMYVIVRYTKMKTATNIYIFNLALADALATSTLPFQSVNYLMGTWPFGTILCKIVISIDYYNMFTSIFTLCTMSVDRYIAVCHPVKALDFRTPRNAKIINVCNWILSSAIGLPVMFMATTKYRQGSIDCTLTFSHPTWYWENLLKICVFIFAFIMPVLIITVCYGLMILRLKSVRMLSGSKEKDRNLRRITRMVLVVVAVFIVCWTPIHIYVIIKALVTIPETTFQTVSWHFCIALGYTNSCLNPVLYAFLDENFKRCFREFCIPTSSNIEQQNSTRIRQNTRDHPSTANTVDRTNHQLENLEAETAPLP
Acetylcholinesterase (Homo sapiens), sequence (P22303 whole entry): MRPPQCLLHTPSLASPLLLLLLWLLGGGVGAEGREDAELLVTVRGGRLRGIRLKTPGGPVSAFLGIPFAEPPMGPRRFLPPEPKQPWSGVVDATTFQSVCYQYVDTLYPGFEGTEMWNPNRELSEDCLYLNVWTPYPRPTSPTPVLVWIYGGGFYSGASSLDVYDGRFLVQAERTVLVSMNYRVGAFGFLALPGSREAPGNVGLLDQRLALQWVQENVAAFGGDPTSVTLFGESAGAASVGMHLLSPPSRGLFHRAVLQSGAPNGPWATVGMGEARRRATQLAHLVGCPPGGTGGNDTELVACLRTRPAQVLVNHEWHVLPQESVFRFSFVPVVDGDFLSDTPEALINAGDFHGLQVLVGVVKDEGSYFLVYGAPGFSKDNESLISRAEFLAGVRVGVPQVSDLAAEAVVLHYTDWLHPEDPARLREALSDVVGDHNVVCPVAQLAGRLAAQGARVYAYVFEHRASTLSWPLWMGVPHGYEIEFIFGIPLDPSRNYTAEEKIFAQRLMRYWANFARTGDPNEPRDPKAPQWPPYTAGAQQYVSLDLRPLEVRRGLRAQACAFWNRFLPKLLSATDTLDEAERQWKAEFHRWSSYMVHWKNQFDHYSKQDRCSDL
5-hydroxytryptamine receptor 2A (Homo sapiens), sequence (P28223 whole entry): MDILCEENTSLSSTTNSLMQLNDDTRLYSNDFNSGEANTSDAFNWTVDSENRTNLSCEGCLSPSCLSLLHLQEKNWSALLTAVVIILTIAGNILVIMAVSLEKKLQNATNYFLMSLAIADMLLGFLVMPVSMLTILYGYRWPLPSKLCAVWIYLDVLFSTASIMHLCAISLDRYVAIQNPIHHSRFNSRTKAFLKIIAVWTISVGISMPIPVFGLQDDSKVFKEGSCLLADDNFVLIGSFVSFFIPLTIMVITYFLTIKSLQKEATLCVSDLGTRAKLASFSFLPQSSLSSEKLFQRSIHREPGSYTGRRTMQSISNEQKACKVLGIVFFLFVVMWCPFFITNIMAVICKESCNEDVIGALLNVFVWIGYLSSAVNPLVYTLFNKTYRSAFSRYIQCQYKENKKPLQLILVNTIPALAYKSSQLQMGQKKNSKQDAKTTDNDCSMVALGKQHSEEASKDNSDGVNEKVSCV
Muscarinic acetylcholine receptor M3 (Homo sapiens), sequence (P20309 whole entry, looked up): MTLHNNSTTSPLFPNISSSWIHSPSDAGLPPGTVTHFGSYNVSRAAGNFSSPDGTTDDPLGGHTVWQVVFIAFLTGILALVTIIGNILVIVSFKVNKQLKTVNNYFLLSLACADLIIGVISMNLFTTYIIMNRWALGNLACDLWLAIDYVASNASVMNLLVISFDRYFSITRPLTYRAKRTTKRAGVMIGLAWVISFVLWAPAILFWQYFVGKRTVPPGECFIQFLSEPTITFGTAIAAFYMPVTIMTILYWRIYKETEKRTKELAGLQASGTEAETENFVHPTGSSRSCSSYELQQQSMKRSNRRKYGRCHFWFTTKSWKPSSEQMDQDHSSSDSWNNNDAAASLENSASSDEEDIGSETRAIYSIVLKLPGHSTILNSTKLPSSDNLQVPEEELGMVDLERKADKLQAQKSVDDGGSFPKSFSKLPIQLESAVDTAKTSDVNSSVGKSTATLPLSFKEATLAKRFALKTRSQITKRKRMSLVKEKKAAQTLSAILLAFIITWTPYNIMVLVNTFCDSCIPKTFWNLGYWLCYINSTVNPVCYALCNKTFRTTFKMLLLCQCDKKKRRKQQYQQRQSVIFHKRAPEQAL
Delta-type opioid receptor (Homo sapiens), sequence (P41143 whole entry): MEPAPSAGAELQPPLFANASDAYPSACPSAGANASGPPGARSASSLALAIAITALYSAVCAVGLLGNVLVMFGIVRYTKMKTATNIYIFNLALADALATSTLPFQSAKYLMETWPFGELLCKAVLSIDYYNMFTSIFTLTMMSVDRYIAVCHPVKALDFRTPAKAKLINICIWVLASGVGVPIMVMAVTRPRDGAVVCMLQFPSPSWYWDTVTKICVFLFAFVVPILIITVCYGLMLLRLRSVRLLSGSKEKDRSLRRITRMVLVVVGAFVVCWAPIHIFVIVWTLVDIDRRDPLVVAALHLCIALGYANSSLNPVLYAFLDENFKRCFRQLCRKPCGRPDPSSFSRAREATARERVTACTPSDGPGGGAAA
Kappa-type opioid receptor (Homo sapiens), sequence (P41145 whole entry, the tested form may be a part): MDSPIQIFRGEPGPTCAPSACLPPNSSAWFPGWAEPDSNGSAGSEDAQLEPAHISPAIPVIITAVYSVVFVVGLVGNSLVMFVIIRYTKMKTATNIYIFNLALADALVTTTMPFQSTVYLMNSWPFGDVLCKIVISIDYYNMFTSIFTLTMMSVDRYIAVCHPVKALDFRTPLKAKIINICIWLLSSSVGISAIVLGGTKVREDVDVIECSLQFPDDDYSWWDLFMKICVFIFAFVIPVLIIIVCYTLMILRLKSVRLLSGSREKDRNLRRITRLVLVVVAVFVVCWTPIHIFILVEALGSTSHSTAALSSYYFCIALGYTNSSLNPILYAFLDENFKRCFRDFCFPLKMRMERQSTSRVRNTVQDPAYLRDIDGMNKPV
Nischarin, sequence (Q9Y2I1 whole entry): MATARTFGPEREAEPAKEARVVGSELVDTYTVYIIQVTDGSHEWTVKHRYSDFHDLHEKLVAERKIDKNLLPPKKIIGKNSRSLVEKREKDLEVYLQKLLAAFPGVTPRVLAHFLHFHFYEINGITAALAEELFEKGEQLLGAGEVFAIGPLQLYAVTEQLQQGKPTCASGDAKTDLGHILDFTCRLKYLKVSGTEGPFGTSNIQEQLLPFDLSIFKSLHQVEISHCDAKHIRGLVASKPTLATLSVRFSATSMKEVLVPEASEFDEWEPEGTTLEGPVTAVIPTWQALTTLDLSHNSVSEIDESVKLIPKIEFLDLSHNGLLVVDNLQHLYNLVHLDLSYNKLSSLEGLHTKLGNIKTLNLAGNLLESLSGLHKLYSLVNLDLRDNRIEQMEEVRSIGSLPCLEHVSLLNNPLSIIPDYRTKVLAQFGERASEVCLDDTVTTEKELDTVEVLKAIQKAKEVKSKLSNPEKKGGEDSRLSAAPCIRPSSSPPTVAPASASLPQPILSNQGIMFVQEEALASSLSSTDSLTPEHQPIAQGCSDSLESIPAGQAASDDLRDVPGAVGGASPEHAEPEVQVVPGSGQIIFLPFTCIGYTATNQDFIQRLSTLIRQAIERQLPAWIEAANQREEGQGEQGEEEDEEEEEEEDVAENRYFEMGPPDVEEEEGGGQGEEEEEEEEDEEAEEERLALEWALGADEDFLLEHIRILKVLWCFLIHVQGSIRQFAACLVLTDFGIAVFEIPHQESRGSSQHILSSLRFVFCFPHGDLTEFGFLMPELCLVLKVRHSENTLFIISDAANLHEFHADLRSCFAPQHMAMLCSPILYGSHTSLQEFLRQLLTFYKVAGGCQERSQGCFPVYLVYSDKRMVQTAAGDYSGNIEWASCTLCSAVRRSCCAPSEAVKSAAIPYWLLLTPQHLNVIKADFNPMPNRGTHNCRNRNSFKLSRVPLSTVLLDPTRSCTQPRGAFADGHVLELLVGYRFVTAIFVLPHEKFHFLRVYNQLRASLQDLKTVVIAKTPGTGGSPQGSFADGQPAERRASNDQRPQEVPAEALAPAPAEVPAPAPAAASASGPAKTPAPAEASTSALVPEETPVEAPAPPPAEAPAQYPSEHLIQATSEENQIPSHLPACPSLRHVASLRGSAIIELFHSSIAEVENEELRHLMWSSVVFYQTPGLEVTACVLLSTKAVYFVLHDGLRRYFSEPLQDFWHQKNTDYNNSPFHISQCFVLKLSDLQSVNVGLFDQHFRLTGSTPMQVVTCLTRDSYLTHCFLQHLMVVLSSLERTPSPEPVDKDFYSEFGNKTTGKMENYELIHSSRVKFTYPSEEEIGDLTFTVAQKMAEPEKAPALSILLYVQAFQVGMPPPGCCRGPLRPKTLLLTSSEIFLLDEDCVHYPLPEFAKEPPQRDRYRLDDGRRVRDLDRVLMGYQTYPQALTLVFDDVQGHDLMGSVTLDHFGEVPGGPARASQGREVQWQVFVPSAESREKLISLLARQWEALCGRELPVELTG

Structure (SMILES) | inhibition [1] [%] | inhibition [2] [%] | inhibition [3] [%] | inhibition [4] [%] | inhibition (Nischarin) [%] | inhibition [5] [%] | Activity (Hippocampal neuron [6]) | inhibition [7] [%] | inhibition [8] [%] | inhibition [9] [%] | inhibition [10] [%] | Activity (Hippocampal neuron [11]) | inhibition [12] | inhibition [13] [%] | inhibition [14] [%] | Ki [15] [µM] | inhibition of tPA-induced Erk1/2 activation (active/inactive call) (Mus musculus)
CN(C)C(CN)c1ccccc1Cl (stereo unspecified) | < 20 | < 20 | < 20 | < 20 | < 20 | < 20 | Active | < 20 | < 20 | < 20 | < 20 | Active | inactive | < 20 | < 20 | 14 | Active
NCC12CCC3CC(CC3C1)C2 (stereo unspecified) | < 20 | < 20 | < 20 | < 20 | < 20 | < 20 | Active | < 20 | < 20 | < 20 | < 20 | Active | inactive | < 20 | < 20 | 26 | Active
CN1CCNC(c2ccccc2)C1 (stereo unspecified) | < 20 | < 20 | < 20 | < 20 | 36 | < 20 | Active | < 20 | < 20 | < 20 | < 20 | Active | inactive | < 20 | < 20 | 18 | Active
